High-throughput results deposited in PubChem by several laboratories.
HDAC3 inhib: HDAC3 deacetylase inhibitors, primary screen, biochemical, fluorescence, cell-free homogeneous | Histone deacetylase 3 (Homo sapiens), O15379 | actives 0.15% (n = 320,000) | inhibition, % at 8.3 µM | recombinant HDAC3, fluorogenic peptide/trypsin coupled; in the data active = inhibition above about 26%, passing the limit was not always enough; inconclusive = no clear call, values can overlap the other calls
JMJD2C inh: inhibitors of GASC-1 histone demethylase, primary screen, biochemical, fluorescence, DELFIA europium | GST-JMJD2C(1-420) H3K9me3 demethylation | inhibition, % at 2.35 µM | actives 0.069% (n = 330,000) | Lysine-specific demethylase 4C (Homo sapiens), Q9H3R0;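 active = more than half of a compound's replicate wells show inhibition beyond 50%, single wells judged on their own value; inconclusive = some, but no more than half, of replicates pass 50% inhibition; inactive = no replicate passes 50% inhibition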;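 note: signal counts dimethyl H3K9 product captured on neutravidin plate; 0% = median of DMSO wells and 100% = 0.3 times that DMSO median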
T cell modulator: modulators of CD8 T cell-vesicle binding, primary screen, mouse 2C CD8+ T cells, flow cytometry; 2C CD8+ T cell-vesicle binding; stronger effect = lower value; response (vesicle binding), % at 7 µM; actives 0.068% (n = 330,000);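 active = response, share of CD8 T cells binding vesicles, and their 90th percentile fluorescence all below set limits, cut at about 80% in these data, passing the limit was not always enough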;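 note: values below 100% mean blocked vesicle binding to the CD8+ T cells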
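Benchmarks: naked versus QL9-loaded vesicles / Assay system: purified 2C TCR transgenic mouse naive CD8+ T cells / Technique: high-throughput flow cytometry with anti-B7-1 and anti-CD8 staining / Timing: Cell–vesicle co-incubation 1.5 h at 37 °C, staining 20 min on ice / Read-out: percent CD8+ FL2 mean versus row control / Probe or stimulus: QL9-loaded Drosophila micro-vesicles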
Arr AP2 block: inhibitors of beta-arrestin/AP2 binding, primary screen, biochemical, GPCR trafficking, flow cytometry; inhibition, % at 10 µM; actives 0.31% (n = 340,000); FITC-arrestin peptide / GST-AP2 beads; AP2 beta2 appendage carries R879A mutation; beta-arrestin 1 C-terminal peptide binding to AP2 beta2-adaptin appendage (human); AID 504490, 2011;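 active = inhibition above a set limit, near 3 SD of compounds lacking own fluorescence, cut at about 54% in these data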;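 note: plate controls were DMSO wells for no effect and 5 µM unlabelled arrestin peptide for full effect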
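Material – AP2 appendage R879A on GSH beads · Buffer or medium – PBS with 0.05% Tween 20 and 0.1% BSA · Probe or stimulus – fluorescein-tagged arrestin peptide at 50 nM final · Incubation – compound with beads 12 min RT, then probe 1 h RT · Detection – high-throughput flow cytometry of beads, ex 488, em 535 nm · Evaluation – percent response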
LANA-H2A inh: blockers of LANA interaction with H2A/H2B – biochemical, FP readout, HTS, primary screen | Protein LANA1 (Human herpesvirus 8 type P (isolate GK18)), Q9QR71 | cell-free LANA-H2A/H2B peptide, fluorescence polarization | inhibition, % (no concentration beside the values) | actives 0.6% (n = 320,000); in the data active = inhibition mostly above about 10%, no sharp cut-off; inactive = mostly below about 6.7%
Pemphigus Ab inh: inhibitors of pemphigus antibody binding to DSG3, primary screen, biochemical, bead-based, flow cytometry, scFv-GFP. Desmoglein-3 (Homo sapiens), P32926. binding (percent of control), % at 10 µM. actives 0.48% (n = 310,000). DSG3-coupled beads, scFv-anti-DSG3-GFP binding; stronger effect = lower value;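 active = binding more than 3 SD below its plate's average and above zero; inconclusive = below that plate limit but binding exactly zero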;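 note: hits lower antibody fragment binding to DSG3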
Arr AP2 CP1: inhibitors of arrestin peptide binding to AP2, confirmation, biochemical, cherry pick 1, flow cytometry beads | actives 2% (n = 1,300) | AID 504908, 2011 | shares compounds with Arr AP2 block | inhibition, % at 10 µM | GST-AP2 beads, FITC arrestin peptide binding; GST-fused beta2-adaptin appendage, R879A mutant;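 active = inhibition above a set limit, roughly 3 SD of non-fluorescent compound noise, cut at about 38% in these data; inactive = inhibition at or below that limit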;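 note: loss of bead fluorescence from 50 nM FITC arrestin peptide bound to appendage; 0% = negative control wells and 100% = excess unlabelled arrestin peptide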
Target sequence (P63010 whole entry, looked up, the tested form may be a part, one chain of several): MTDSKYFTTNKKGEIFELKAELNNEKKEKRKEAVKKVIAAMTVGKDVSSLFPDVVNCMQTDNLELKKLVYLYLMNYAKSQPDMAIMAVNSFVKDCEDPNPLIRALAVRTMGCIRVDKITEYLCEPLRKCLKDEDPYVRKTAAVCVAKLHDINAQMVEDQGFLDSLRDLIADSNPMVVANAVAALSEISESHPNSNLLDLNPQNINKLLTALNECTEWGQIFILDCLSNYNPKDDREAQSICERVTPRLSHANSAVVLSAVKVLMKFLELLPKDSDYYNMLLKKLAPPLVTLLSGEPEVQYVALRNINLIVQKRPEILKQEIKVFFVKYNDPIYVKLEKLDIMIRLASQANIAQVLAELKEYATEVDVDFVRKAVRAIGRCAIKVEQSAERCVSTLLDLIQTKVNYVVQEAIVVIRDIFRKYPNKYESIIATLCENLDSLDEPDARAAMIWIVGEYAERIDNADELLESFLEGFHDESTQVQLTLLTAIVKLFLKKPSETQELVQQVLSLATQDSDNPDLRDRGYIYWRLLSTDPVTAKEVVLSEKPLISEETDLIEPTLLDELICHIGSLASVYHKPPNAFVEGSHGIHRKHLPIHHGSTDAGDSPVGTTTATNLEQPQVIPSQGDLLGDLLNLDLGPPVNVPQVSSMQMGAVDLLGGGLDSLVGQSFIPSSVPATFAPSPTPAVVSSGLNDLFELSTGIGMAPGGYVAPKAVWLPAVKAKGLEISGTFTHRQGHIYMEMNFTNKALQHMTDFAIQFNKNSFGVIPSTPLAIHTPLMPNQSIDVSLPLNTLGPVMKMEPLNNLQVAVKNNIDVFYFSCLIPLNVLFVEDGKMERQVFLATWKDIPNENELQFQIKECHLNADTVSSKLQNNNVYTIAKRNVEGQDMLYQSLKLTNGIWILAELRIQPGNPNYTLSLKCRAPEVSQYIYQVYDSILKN
GST-FITC bead: GST-fluorescein capture on glutathione beads, confirmation, artefact control for arrestin-AP2 inhibitor project, biochemical, cherry pick 1, flow cytometry | GST-fluorescein binding to GSH beads, fluorescence, counter-screen | AID 588338, 2011 | inhibition, % at 10 µM | shares compounds with Arr AP2 block | actives 2% (n = 1,300);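 active = inhibition above 50%, about 3 SD of the inhibition seen with non-fluorescent compounds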;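 note: fluorescein maleimide labelled GST captured on 4 micron glutathione beads; higher means more loss of bead fluorescence from quenching or blocked binding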
An asterisk follows results filed as active; ? = inconclusive; · = not tested or not shown; ! = not active in a repeat. A selection: hits, their analogues and other compounds. The true share with any hit is near 1.6%.

SMILES | HDAC3 inhib | JMJD2C inh | T cell modulator | Arr AP2 block | LANA-H2A inh | Pemphigus Ab inh | Arr AP2 CP1 | GST-FITC bead
CCN(CC(=O)Nc1ccc(NC(C)=O)cc1)C(=O)CCN1C(=O)c2cccc([N+](=O)[O-])c2C1=O | -6.8 | 3.4 | 250.8 | 63.9* | -6.6 | 98.8 | -2.9 | -6.0
O=C1CCCC(O)=C1Sc1ccccc1C(=O)O | ? | 4.4 | 129.5 | 74.1* | -2.5 | 98.0 | 11.4 | 7.0
Cc1ccc(C)c(C(=O)CN2C(=O)NC3(CCCCCC3)C2=O)c1 | · | · | · | 2.7 | · | 100.0 | · | ·
CN(C)c1ccc(C(c2ccc(N(C)C)cc2)C(O)c2ccccc2)cc1 (stereo not drawn) | · | · | · | 13.8 | · | · | · | ·
O=S(=O)(Nc1ccc2c(c1)OCCO2)c1cccc(F)c1 | 1.8 | 17.6 | 163.1 | -6.0 | -1.7 | 102.6 | · | ·
O=C(c1cc2ccccc2o1)N1CCN(c2ccccn2)CC1 | -3.1 | -7.4 | 323.8 | 58.6* | -0.6 | 105.0 | -0.3 | -3.3
O=C(O)c1cc(N2CCCCC2)ccn1 | · | · | · | -2.0 | · | 89.3 | · | ·
NC(=O)[C@@H]1CCCN1Cc1c(C(=O)N2CCN(C3CCCCC3)CC2)nc2ccccn12 | -4.5 | -2.0 | 216.5 | 54.5* | 3.3 | 99.9 | 2.1 | 1.4
Cc1ccc(C2Nc3cccc4cccc(c34)N2)s1 | -15.2 | -2.7 | 303.7 | 87.3* | 0.0 | 100.1 | 9.4 | 10.2
CC(=O)c1cc(F)ccc1OCC(=O)Nc1ccc2c(c1)OCO2 | -12.6 | -0.3 | 187.1 | -0.4 | -2.6 | 110.1 | · | ·
S=C1NC2=C(CCCC2=C2SCCCS2)C(c2ccccc2)N1 (stereo not drawn) | 43.3* | 0.8 | 170.5 | 24.0 | -2.5 | 109.3 | · | ·
CCOC(=O)C1=C(COC(=O)c2ccccc2OC)NC(=O)NC1C (stereo not drawn) | · | · | · | 17.1 | · | 107.4 | · | ·
CC(C)[C@]1(c2ccc(Cl)cc2)ON(c2ccccc2C(F)(F)F)C1=O | 13.1 | 2.6 | 506.6 | · | 5.4 | · | · | ·
Nc1c(C(=O)NC2CC2)sc2nc3c(c(-c4ccco4)c12)CC/C3=C/c1ccco1 | 2.4 | 40.0 | 523.8 | 54.8* | 2.4 | · | 35.0 | 22.0
COc1cc2c(cc1OC)C(C(=O)N1CCCCC1)C(c1ccccc1F)N(C)C2=O (stereo not drawn) | 2.1 | 8.2 | 375.0 | 2.0 | 6.3 | 102.6 | · | ·
COc1cccc(C2C(C#N)=C(N)OC(C(C)(C)C)=C2C#N)c1 (stereo not drawn) | -10.4 | 9.0 | 273.2 | 92.8* | 3.4 | 96.6 | -8.2 | -5.6
N#Cc1cn(-c2ccccc2)nc1C(=O)c1ccccc1 | 0.3 | -2.1 | 574.9 | 83.0* | -6.6 | 93.8 | -1.9 | -8.5
Cc1ccc(/C(N)=N/OC(=O)C(C)c2ccc([N+](=O)[O-])cc2)cc1 (stereo not drawn) | 6.4 | -3.3 | 247.2 | 15.3 | 16.5* | 88.3 | · | ·
CCOC(=O)C1=C(COC(=O)CC(C)c2ccccc2)NC(=O)NC1C (stereo not drawn) | 8.8 | 2.0 | 278.0 | -9.2 | -4.9 | · | 2.6 | 2.9
COc1ccc(C(=O)NCc2nnc(SCC(=O)c3ccc(F)cc3)n2C)cc1OC | -1.0 | 24.7 | 501.5 | 15.8 | 0.1 | 96.8 | · | ·
CC1=NNC(=O)c2ccccc2O1 | 0.2 | 0.2 | 588.2 | -10.5 | -0.8 | 119.9 | · | ·
CCn1c(O)c2ccc(C(=O)N=NC(=O)c3ccccc3)cc2c1O | -2.0 | -5.5 | 285.3 | 57.8* | 0.0 | 112.5 | 13.2 | -4.6
Cc1cc(=O)oc2cc(NC(=O)CCOc3ccccc3)ccc12 | -1.3 | -12.5 | 241.4 | -12.8 | 6.7 | 119.3 | · | ·
CCCC(C)C(=O)Nc1ccncc1 (stereo not drawn) | -1.3 | 2.6 | 319.0 | 10.6 | 2.9 | 94.4 | · | ·
COc1cc(OC)cc(C(=O)Nc2ccc(S(=O)(=O)Nc3ncccn3)cc2)c1 | 7.3 | 22.0 | 254.1 | 54.7* | -3.1 | 99.2 | -3.7 | -2.7
SMILES | HDAC3 inhib | JMJD2C inh | T cell modulator | Arr AP2 block | LANA-H2A inh | Pemphigus Ab inh | Arr AP2 CP1 | GST-FITC bead
CC[C@]12c3[nH]c4cc(CCC(=O)N(C)C)ccc4c3CCN1C(=O)[C@@H](CC(=O)NCCCn1ccnc1)C[C@@H]2C(=O)N1CCN(C(=O)c2ccco2)CC1 | · | · | · | 35.7 | · | 97.2 | · | ·
CCOc1cc(N2CCOCC2)c(OCC)cc1NC(=O)c1ccc(-n2ccnc2)c([N+](=O)[O-])c1 | -0.1 | 5.5 | 534.0 | -4.1 | 0.4 | 96.5 | · | ·
C/C(=N\NS(=O)(=O)c1c(C)cc(C)cc1C)c1ccncc1 | 6.2 | 5.2 | 179.2 | 1.6 | 3.7 | · | · | ·
c1ccc(SCCc2ccncc2)cc1 | -5.6 | 2.8 | 279.7 | 2.1 | 3.3 | 110.6 | · | ·
CCOC(=O)C1=C(COC(=O)CCCOc2ccccc2)NC(=O)NC1C (stereo not drawn) | · | · | · | 0.0 | · | 98.4 | -8.5 | -3.8
Cc1c(CCNC=O)cc(C)c2c3c(oc12)CCCC3 | · | · | · | -7.0 | · | 94.8 | · | ·
O=C(N/N=C/c1cccc([N+](=O)[O-])c1)C1COc2ccccc2O1 (stereo not drawn) | 4.1 | -0.4 | 257.3 | 58.0* | -1.2 | 108.4 | -5.0 | 1.2
NC(=O)NCC(c1ccccc1)C1CCCCC1 (stereo not drawn) | -0.7 | -3.8 | 221.8 | 61.4* | -0.6 | 115.0 | -6.7 | -2.2
Cc1cc(C(=O)Nc2cccc(S(=O)(=O)N3CCOCC3)c2)c2ccccc2n1 | -2.9 | -4.7 | 336.1 | 30.8 | -0.3 | 104.4 | -11.9 | -4.9
COc1ccccc1N1CCN(C(=O)NCc2cccc(C(F)(F)F)c2)CC1 | 1.7 | -10.1 | 158.4 | -7.8 | 1.4 | · | · | ·
CCn1c(O)c(C2=NCCCC2)c2ccccc21 | -2.7 | -1.1 | 631.8 | 24.6 | 0.9 | 99.8 | · | ·
CN(C)S(=O)(=O)c1ccc(C(=O)N2CCN(S(=O)(=O)c3ccc4c(c3)OCCO4)CC2)cc1 | · | · | · | -4.3 | · | 76.0 | · | ·
COc1ccc(NC(=O)C(=O)NCC(c2ccco2)N2CCc3ccccc3C2)cc1OC (stereo not drawn) | 4.3 | -5.5 | 564.8 | -10.3 | -1.6 | 114.8 | · | ·
